The structures appear in SMILES notation. A value given as a limit tells only on which side of the number the result lay.

The subject of test [1] is Plasmodium berghei. Description: Antiplasmodial activity against Plasmodium berghei CTRPp expressing GFP assessed as inhibition of early sporogonic stages development at 50 ug/ml after 24 hrs by fluorescence microscopy.
Test [2] concerns Plasmodium berghei. The test can be described thus: Antiplasmodial activity against Plasmodium berghei CTRPp expressing GFP assessed as inhibition of early sporogonic stages development after 24 hrs by fluorescence microscopy.
The next test has as its system HaCaT. Description: Cytotoxicity against human HaCaT cells. The class given is cell-based.
In test [3] the test system is Plasmodium berghei. Description: Antiplasmodial activity against Plasmodium berghei CTRPp expressing GFP assessed as decrease in capacity of zygote to undergo ookinete maturation after 24 hrs by Zeiss fluorescence microscopy. The class given is functional, organism-based. In short, it runs like this: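 Mice were primed with phenylhydrazine 120 mg/kg ip and infected ip with 10^7 P. berghei CTRPp.GFP RBCs. Day-4 blood with >3 exflagellation centres/1000 RBCs went into pH 7.4 RPMI 1640 (100 μM xanthurenic acid, 20% FBS) with compound over a dose range. Incubation was 19 °C, 24 h. GFP zygotes and ookinetes were counted by fluorescence microscopy, with inhibition calculated against 0.1% DMSO. Wells were in triplicate, and experiments were run at least twice.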

The next test concerns A-375. Description: Cytotoxicity against human A375 cells. The class given is cell-based.

Usually inhibition stands for the relative decrease from the control value, in per cent. As to `C/C=C(/C)C(=O)O[C@]1(C)C(=O)O[C@H]2C[C@]3(C)O[C@H]3CC/C(C)=C/[C@H](OC(=O)[C@@]3(C)O[C@H]3C)[C@@H]21`, the inhibition at 50 µg/mL with Plasmodium berghei [1] fell in the range of 22 to 35%.
In general, IC50 refers to the concentration that gives 50% inhibition. Consider `C/C=C(/C)C(=O)O[C@]1(C)C(=O)O[C@H]2C/C(C)=C/CC/C(C)=C/[C@H](OC(=O)[C@@]3(C)O[C@H]3C)[C@@H]21`, for which the IC50 in the test with Plasmodium berghei [2] is 82.3 µM; in the test on HaCaT it was greater than 100 µM; with Plasmodium berghei [3], 48.4 µM; in the test on A-375 it was greater than 100 µM. For the same molecule, the inhibition at 50 µg/mL in the test with Plasmodium berghei [1] stood at 92%.
`C=C1C[C@H](OC(=O)/C(C)=C\C)[C@H]2[C@H](/C=C(\C)CC[C@@H]1O)OC(=O)[C@@]2(C)O`: in the test on Plasmodium berghei [1], the inhibition at 50 µg/mL was 22 to 35%.
Turning to `C/C=C(/C)C(=O)O[C@H]1/C=C(\C)CC[C@@H]2O[C@@]2(C)C[C@@H]2OC(=O)[C@@](C)(O)[C@@H]12`, the inhibition at 50 µg/mL with Plasmodium berghei [1] lay within 22 to 35%.
On the same count and under the same terms, with `C/C=C(/C)C(=O)O[C@]1(C)C(=O)O[C@H]2C/C(C)=C/CC[C@]3(C)O[C@H]3[C@H](OC(=O)[C@@]3(C)O[C@H]3C)[C@@H]21` the figure was 22 to 35%.
Regarding `C=C[C@@]12COC(=O)C(=C)[C@@H]1[C@@H](O)[C@H](C(=C)C(=O)OC)[C@@H](OC(=O)C(=C)CO)C2` [VERNODALOL], the half-inhibitory concentration (IC50) in the test with Plasmodium berghei [2] is 19 µM.
As to `C/C=C(/C)C(=O)O[C@@H]1[C@H]2[C@H](C/C(C)=C/CC[C@]3(C)O[C@@H]13)OC(=O)[C@@]2(C)O`, the inhibition at 50 µg/mL in the test with Plasmodium berghei [1] lay within 22 to 35%.
Still for that read-out and setting: with `C=C1C[C@@H]2OC(=O)[C@@](C)(O)[C@H]2[C@@H](OC(=O)/C(C)=C\C)[C@@H]2O[C@@]2(C)CC[C@H]1OO` the figure was 22 to 35%.
